Results on 10 molecules are retold here after ChEMBL document CHEMBL1146487, “New cytotoxic clerodane diterpenoids from the leaves and twigs of Casearia membranacea” (J Nat Prod, 2004).

pIC50: −log10 of the molar value.

For one assay, the system named is PC-3. The assay is described as follows: Cytotoxicity against human PC3 cells after 48 hrs by SRB assay. It is filed as functional, cell-based. Particulars: PC-3, 48 h. In outline: (§1)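 Cells seeded in RPMI 1640 with 5% FBS at 37 °C, 5% CO2. A time-zero plate set fixed with TCA at 24 h. Drug added, then 48 h further incubation. Cold-TCA fixation, 0.4% w/v SRB in 1% acetic acid for 10 min, acetic acid washes, dye dissolved in 10 mM Tris base, A515 read. IC50 = concentration giving 50% absorbance reduction versus untreated cells.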
A general note: The SRB assay estimates cell density from bound dye.

Assay [1] in a line: Cytotoxicity against human Hep3B cells after 48 hrs by SRB assay. It is filed as functional, cell-based, Hep 3B2. In a few lines: as §1

One may read the pIC50 as the IC50 on a negative log10 scale, so that one unit is a factor of ten. As for `C=CC(=C)CC[C@]1(C)[C@H]2C[C@H](OC(=O)C(C)CC)C=C3[C@H](OC(C)=O)O[C@H](OC(C)=O)[C@@]32[C@H](OC(=O)c2cccnc2)C[C@@H]1C` (stereo not given in full), the values for the pIC50 (in the assay with PC-3; in assay [1]) were 4.89 and 4.97, respectively.
On the same counts, the results for `C=CC(=C)CC[C@]1(C)[C@H]2C[C@@H](OC(=O)C(C)CC)C=C3[C@H](OC(C)=O)O[C@H](OC(C)=O)[C@@]32[C@H](O)C[C@@H]1C` (relative stereo) [CASEAMEMBRIN E] are 5.54 and 5.59.
On the same counts, the results for `C=CC(=C)CC[C@]1(C)[C@H]2C[C@H](OC(=O)C(C)CC)C=C3[C@H](OC(=O)CCC)O[C@H](OC(C)=O)[C@@]32[C@H](OC(C)=O)[C@H](OC(C)=O)[C@@H]1C` (stereo not given in full) are 4.89 and 4.77.
For `C=CC(=C)CC[C@]1(C)[C@H]2C[C@H](OC(=O)C(C)CC)C=C3[C@H](OC(C)=O)O[C@H](OC(C)=O)[C@@]32[C@H](O)C[C@@H]1C` (relative stereo) the same measures were 5.74 and 5.62.
`C=CC(=C)CC[C@]1(C)[C@H]2C[C@H](OC(=O)C(C)CC)C=C3[C@H](OC(=O)CCC)O[C@H](OC(C)=O)[C@@]32[C@H](O)C[C@@H]1C` (relative stereo) [CASEAMEMBRIN A]: the pIC50 in the assay on PC-3 was 5.82; in assay [1] it was 5.64.
In the case of `C=CC(=C)CC[C@]1(C)[C@H]2C[C@H](OC(=O)C(C)CC)C=C3[C@H](OC(=O)CCC)O[C@H](OC(C)=O)[C@@]32[C@H](O)[C@H](OC(C)=O)[C@@H]1C` (relative stereo) [CASEAMEMBRIN D], the figures for the pIC50 (in the assay with PC-3; in assay [1]) were 5.62 and 5.72, respectively.
On the same counts, the results for `C=CC(=C)CC[C@]1(C)[C@H]2C[C@H](OC(=O)C(C)CC)C=C(C=O)[C@@]2(C=O)[C@H](O)C[C@@H]1C` (relative stereo) [CASEAMEMBRIN F] are 5.52 and 4.83.
For the molecule `C=CC(=C)CC[C@]1(C)[C@H]2C[C@H](OC(=O)C(C)CC)C=C3[C@H](OC(=O)CCC)O[C@H](OC(C)=O)[C@@]32[C@H](O)[C@H](O)[C@@H]1C` (relative stereo) [CASEAMEMBRIN C], the values for the pIC50 (in the assay on PC-3; in assay [1]) were 6.22 and 6.10, respectively.
On the same counts, the results for `CC(=O)O[C@H]1C(=O)[C@@]2(C)[C@H]([C@H](OC(=O)c3ccccc3)[C@]3(O)C[C@H](OC(=O)[C@H](O)[C@@H](NC(=O)c4ccccc4)c4ccccc4)C(C)=C1C3(C)C)[C@]1(OC(C)=O)CO[C@@H]1C[C@@H]2O` [PACLITAXEL] are 7.80 and 7.51.
On the same counts, the results for `C=CC(=C)CC[C@]1(C)[C@H]2C[C@H](OC(=O)C(C)CC)C=C3[C@H](OC)O[C@H](OC(C)=O)[C@@]32[C@H](O)C[C@@H]1C` (relative stereo) [CASEAMEMBRIN B] are 4.65 and 4.74.
